The source made the active and inactive calls. The calls are words filed in the database; no cut-off is given here.
Experiments:
[1] = target: T1, Tyrosine-protein phosphatase non-receptor type 2 (Homo sapiens, UniProt P17706); assay: Inhibition of TCPTP (unknown origin) using pNPP as substrate
T1 sequence (P17706 whole entry): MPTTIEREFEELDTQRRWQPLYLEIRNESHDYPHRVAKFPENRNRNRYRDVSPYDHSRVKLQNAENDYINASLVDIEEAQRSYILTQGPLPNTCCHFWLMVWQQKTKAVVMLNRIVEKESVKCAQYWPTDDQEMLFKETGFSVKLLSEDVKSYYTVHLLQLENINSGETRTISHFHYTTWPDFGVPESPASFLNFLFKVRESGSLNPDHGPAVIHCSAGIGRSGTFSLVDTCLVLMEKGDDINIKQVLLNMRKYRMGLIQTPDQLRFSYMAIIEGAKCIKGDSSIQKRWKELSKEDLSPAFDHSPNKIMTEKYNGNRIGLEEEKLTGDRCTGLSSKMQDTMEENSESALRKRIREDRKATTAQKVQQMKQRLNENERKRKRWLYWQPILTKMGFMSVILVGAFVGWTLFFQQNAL

[2] = target: T2, Tyrosine-protein phosphatase non-receptor type 6 (Homo sapiens, UniProt P29350); assay: Inhibition of SHP1 (unknown origin) at 20 ug/ml using pNPP as substrate
Outline: (§1)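 Single-point screen at 20 µg/mL of compound against each phosphatase (LAR, SHP-1, SHP-2), with pNPP hydrolysis as the read-out.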

[3] = target: T3, M-phase inducer phosphatase 2 (Homo sapiens, UniProt P30305); assay: Inhibition of CDC25B (unknown origin) using pNPP as substrate
T3 sequence (P30305 whole entry): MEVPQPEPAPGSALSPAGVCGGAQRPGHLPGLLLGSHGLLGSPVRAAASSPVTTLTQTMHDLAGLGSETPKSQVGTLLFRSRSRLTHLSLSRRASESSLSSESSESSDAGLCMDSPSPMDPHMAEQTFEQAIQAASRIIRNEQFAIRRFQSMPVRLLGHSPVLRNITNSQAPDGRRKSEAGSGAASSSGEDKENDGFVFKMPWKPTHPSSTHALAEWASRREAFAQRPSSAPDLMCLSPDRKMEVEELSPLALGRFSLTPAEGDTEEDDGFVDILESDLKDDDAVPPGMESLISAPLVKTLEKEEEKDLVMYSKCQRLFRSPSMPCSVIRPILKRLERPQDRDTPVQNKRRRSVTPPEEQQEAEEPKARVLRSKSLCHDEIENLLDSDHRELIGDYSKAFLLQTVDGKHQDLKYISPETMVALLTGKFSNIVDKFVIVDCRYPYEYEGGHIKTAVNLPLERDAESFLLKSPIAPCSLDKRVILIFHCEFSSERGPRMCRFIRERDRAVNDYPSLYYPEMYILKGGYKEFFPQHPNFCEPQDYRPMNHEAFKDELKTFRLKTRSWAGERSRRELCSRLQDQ
Outline: (§2)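 Same pNPP-substrate phosphatase assay as for PTP1B, applied for selectivity. Compounds were first screened at 20 μg/mL, then tested over a dose range. IC50 was obtained by regression analysis and reported as mean ± SD of three replications. Oleanolic acid served as the positive control.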

[4] = target: T4, Tyrosine-protein phosphatase non-receptor type 11 (Homo sapiens) (UniProt Q06124); assay: Inhibition of SHP2 (unknown origin) at 20 ug/ml using pNPP as substrate; outline: as §1
T4 sequence (whole entry): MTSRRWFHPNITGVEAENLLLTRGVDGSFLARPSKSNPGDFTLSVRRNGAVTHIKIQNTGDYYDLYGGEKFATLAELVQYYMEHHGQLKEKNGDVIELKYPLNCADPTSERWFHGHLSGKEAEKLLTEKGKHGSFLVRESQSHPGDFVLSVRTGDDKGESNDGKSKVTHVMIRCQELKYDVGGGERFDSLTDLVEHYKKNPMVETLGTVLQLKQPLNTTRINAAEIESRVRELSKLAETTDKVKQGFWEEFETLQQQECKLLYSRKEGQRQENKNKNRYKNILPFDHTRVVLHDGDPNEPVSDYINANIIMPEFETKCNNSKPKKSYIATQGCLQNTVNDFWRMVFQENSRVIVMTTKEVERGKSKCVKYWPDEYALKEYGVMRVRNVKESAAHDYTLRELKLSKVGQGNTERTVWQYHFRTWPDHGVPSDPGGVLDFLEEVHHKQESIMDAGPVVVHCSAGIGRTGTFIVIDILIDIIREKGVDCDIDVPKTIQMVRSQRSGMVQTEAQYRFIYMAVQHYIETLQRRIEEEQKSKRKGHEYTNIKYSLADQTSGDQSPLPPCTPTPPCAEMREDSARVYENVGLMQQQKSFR

[5] = target: Receptor-type tyrosine-protein phosphatase F (Homo sapiens) (UniProt P10586); assay: Inhibition of LAR (unknown origin) at 20 ug/ml using pNPP as substrate; outline: as §1
Homo sapiens = species on record: Homo sapiens; assay: Selectivity index, ratio of IC50 for inhibition of TCPTP (unknown origin) using pNPP as substrate to IC50 for inhibition of PTP1B (unknown origin) using pNPP as substrate
Outline: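 Both TCPTP and PTP1B IC50 values were measured by the same pNPP hydrolysis assay, derived by regression from triplicate dose-response data. The index is the TCPTP IC50 divided by the PTP1B IC50.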

[6] = target: T5, Tyrosine-protein phosphatase non-receptor type 1 (Homo sapiens, UniProt P18031); assay: Inhibition of PTP1B (unknown origin) using pNPP as substrate
T5 sequence (P18031 whole entry): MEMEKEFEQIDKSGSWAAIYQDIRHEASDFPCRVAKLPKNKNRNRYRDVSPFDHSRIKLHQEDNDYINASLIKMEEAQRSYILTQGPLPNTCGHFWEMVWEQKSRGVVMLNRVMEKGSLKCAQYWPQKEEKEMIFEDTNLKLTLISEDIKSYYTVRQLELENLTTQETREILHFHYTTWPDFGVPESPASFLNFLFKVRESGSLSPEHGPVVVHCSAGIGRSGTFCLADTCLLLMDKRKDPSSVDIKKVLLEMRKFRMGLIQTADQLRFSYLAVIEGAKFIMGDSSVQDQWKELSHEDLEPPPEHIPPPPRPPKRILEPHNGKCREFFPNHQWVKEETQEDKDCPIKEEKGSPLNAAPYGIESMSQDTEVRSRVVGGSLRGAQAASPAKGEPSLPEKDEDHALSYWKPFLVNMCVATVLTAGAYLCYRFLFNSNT

[7] = target: T6, Tyrosine-protein phosphatase non-receptor type 11 (Homo sapiens, UniProt Q06124); assay: Inhibition of SHP2 (unknown origin) using pNPP as substrate; outline: as §2
T6 sequence (Q06124 whole entry): T4 sequence (whole entry)

[8] = target: T2, Tyrosine-protein phosphatase non-receptor type 6; assay: Inhibition of SHP1 (unknown origin) using pNPP as substrate; outline: as §2
[9] = target: T7, Tyrosine-protein phosphatase non-receptor type 1 (Homo sapiens) (UniProt P18031); assay: Time dependent inhibition of PTP1B (unknown origin) using pNPP as substrate
T7 sequence (whole entry): T5 sequence (P18031 whole entry)

[10] = target: T7, Tyrosine-protein phosphatase non-receptor type 1 (Homo sapiens); assay: Potency index, ratio of IC50 for oleanolic acid to IC50 for test compound for inhibition of PTP1B (unknown origin) using pNPP as substrate
Outline: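 Both IC50 values come from dose-response inhibition of PTP1B with pNPP as substrate, fitted by regression (mean ± SD, n = 3). The ratio divides the IC50 of the reference PTP1B inhibitor by that of the test compound.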

[11] = target: T5, Tyrosine-protein phosphatase non-receptor type 1; assay: Competitive type inhibition of PTP1B (unknown origin) using pNPP as substrate by Lineweaver-Burk plot analysis

T2 sequence (P29350 whole entry): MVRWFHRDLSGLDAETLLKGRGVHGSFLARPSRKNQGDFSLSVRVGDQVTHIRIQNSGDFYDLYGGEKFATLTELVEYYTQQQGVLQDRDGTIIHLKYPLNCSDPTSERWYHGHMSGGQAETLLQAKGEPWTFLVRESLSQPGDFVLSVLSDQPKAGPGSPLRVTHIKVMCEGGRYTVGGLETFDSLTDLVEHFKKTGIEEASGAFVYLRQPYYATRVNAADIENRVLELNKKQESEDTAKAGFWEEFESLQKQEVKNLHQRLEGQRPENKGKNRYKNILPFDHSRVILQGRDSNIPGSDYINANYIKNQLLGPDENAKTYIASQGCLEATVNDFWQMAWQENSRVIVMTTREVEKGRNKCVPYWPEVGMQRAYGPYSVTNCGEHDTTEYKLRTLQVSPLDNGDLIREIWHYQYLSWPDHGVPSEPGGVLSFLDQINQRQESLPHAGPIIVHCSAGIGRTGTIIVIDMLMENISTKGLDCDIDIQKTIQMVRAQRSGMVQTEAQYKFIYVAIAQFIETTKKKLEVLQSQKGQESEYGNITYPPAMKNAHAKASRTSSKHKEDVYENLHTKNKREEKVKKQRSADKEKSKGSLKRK
Receptor-type tyrosine-protein phosphatase F (Homo sapiens), sequence (P10586 whole entry): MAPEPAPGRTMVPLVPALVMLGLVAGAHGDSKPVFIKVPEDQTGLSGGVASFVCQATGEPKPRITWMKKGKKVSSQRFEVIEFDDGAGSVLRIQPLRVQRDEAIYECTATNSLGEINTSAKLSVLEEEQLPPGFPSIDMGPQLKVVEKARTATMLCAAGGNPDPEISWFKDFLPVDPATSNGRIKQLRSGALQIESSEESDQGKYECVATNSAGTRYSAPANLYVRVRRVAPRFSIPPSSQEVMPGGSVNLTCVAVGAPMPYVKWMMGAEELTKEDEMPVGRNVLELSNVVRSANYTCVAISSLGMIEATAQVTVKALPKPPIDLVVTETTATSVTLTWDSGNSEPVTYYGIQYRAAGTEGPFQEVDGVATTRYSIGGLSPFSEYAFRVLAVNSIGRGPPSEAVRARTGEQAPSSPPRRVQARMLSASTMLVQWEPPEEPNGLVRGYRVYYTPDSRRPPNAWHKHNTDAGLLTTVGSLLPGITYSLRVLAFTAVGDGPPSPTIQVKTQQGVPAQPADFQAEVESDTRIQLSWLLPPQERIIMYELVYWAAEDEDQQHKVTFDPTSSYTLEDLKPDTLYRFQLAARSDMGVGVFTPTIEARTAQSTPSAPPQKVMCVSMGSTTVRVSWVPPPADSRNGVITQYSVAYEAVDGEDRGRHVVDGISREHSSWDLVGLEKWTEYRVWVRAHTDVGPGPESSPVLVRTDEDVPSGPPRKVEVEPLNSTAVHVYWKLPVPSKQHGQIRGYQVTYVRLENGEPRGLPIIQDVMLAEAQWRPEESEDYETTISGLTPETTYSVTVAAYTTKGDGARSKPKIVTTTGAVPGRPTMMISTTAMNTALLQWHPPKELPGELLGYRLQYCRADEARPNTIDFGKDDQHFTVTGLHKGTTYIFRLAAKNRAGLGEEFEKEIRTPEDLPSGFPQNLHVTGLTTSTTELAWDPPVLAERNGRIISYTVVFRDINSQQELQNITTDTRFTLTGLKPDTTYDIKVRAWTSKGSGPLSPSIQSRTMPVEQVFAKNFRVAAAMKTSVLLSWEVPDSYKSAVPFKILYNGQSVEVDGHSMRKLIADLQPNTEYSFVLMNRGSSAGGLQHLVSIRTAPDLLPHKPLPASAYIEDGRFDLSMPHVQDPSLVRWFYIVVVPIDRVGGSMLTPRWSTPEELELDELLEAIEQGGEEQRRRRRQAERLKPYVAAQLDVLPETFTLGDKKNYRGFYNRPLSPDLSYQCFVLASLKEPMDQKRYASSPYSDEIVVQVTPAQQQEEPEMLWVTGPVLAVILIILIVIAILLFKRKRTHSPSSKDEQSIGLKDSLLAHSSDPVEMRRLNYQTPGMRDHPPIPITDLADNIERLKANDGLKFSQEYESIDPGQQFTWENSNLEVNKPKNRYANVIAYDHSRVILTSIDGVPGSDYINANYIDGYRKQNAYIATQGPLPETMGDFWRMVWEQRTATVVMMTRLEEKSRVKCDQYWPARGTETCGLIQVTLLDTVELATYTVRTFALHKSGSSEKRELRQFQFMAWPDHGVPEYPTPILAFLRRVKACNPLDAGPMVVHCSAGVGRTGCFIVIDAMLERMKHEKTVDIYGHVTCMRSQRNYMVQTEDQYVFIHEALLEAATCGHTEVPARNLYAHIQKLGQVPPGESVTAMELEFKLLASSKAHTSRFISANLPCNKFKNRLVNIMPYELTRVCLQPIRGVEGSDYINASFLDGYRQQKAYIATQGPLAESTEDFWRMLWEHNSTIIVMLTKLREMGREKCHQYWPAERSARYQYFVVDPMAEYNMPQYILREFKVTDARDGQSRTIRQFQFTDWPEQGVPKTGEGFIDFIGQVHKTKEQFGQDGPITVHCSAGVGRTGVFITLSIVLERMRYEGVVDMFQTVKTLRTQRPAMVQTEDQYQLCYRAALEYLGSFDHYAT

O=C(O)CCCCCN1C(=O)/C(=C/c2cn(-c3ccccc3)nc2-c2ccc(Cl)cc2Cl)SC1=S
IC50 [1]: 5.63 µM | inhibition [2]: inactive | IC50 [3]: 10.9 µM | inhibition [4]: inactive | inhibition [5]: inactive | Ratio IC50 (Homo sapiens): 2 to 9 | IC50 [6]: 1.35 µM

O=C(O)CCCCCN1C(=O)/C(=C/c2cn(-c3ccccc3)nc2-c2ccc(Cl)cc2)SC1=S
IC50 [6]: 1.85 µM

COc1ccc(-c2nn(-c3ccccc3)cc2/C=C2\SC(=S)N([C@H](Cc3ccccc3)C(=O)O)C2=O)cc1
IC50 [6]: 7.09 µM

O=C(O)CCCCN1C(=O)/C(=C/c2cn(-c3ccccc3)nc2-c2ccc(Cl)cc2)SC1=S
IC50 [6]: 2.2 µM

O=C(O)[C@@H](Cc1ccccc1)N1C(=O)/C(=C/c2cn(-c3ccccc3)nc2-c2ccc(Cl)cc2Cl)SC1=S
IC50 [1]: 12.7 µM | IC50 [7]: 16.7 µM | IC50 [8]: 16.8 µM | IC50 [3]: 13.7 µM | inhibition [5]: inactive | Ratio IC50 (Homo sapiens): 2 to 9 | IC50 [6]: 3.56 µM

COc1ccccc1-c1nn(-c2ccccc2)cc1/C=C1\SC(=S)N([C@H](Cc2ccccc2)C(=O)O)C1=O
IC50 [6]: 6.3 µM

O=C(O)CCCCN1C(=O)/C(=C/c2cn(-c3ccccc3)nc2-c2ccc(Cl)cc2Cl)SC1=S
IC50 [1]: 5.77 µM | inhibition [2]: inactive | TDI [9]: inactive | Ratio IC50 [10]: 2.5 | Ki [11]: 0.31 µM | IC50 [3]: 28.1 µM | inhibition [4]: inactive | inhibition [5]: inactive | Ratio IC50 (Homo sapiens): 2 to 9 | IC50 [6]: 0.67 µM

O=C(O)CN1C(=O)/C(=C/c2cn(-c3ccccc3)nc2-c2ccc3ccccc3c2)SC1=S
IC50 [1]: 7.91 µM | IC50 [7]: 20.9 µM | IC50 [8]: 24.5 µM | IC50 [3]: 11.3 µM | inhibition [5]: inactive | Ratio IC50 (Homo sapiens): 2 to 9 | IC50 [6]: 4.78 µM

O=C(O)CN1C(=O)/C(=C/c2cn(-c3ccccc3)nc2-c2cccc(Cl)c2)SC1=S
IC50 [6]: 13.2 µM

O=C(O)CN1C(=O)/C(=C/c2cn(-c3ccccc3)nc2-c2cccc(Br)c2)SC1=S
IC50 [6]: 12.1 µM

COc1ccccc1-c1nn(-c2ccccc2)cc1/C=C1\SC(=S)N(CC(=O)O)C1=O
IC50 [6]: 24.6 µM

Cc1ccc(-c2nn(-c3ccccc3)cc2/C=C2\SC(=S)N([C@H](Cc3ccccc3)C(=O)O)C2=O)cc1
IC50 [6]: 2.05 µM

O=C(O)CCCN1C(=O)/C(=C/c2cn(-c3ccccc3)nc2-c2ccc(Cl)cc2Cl)SC1=S
IC50 [1]: 9.18 µM | inhibition [2]: inactive | IC50 [3]: 13.8 µM | inhibition [4]: inactive | inhibition [5]: inactive | Ratio IC50 (Homo sapiens): 2 to 9 | IC50 [6]: 3.66 µM

O=C(O)[C@@H](Cc1ccccc1)N1C(=O)/C(=C/c2cn(-c3ccccc3)nc2-c2ccc3ccccc3c2)SC1=S
IC50 [1]: 4.61 µM | inhibition [2]: inactive | TDI [9]: inactive | Ki [11]: 0.7 µM | IC50 [3]: 6.12 µM | inhibition [4]: inactive | inhibition [5]: inactive | Ratio IC50 (Homo sapiens): 2 to 9 | IC50 [6]: 1.81 µM

O=C(O)CCN1C(=O)/C(=C/c2cn(-c3ccccc3)nc2-c2ccc(Cl)cc2Cl)SC1=S
IC50 [1]: 14 µM | inhibition [2]: inactive | IC50 [3]: 17.1 µM | inhibition [4]: inactive | inhibition [5]: inactive | Ratio IC50 (Homo sapiens): 2 to 9 | IC50 [6]: 7.93 µM

O=C(O)CN1C(=O)/C(=C/c2cn(-c3ccccc3)nc2-c2ccc(Br)cc2)SC1=S
IC50 [6]: 14.2 µM

O=C(O)CCCN1C(=O)/C(=C/c2cn(-c3ccccc3)nc2-c2ccc(Cl)cc2)SC1=S
IC50 [6]: 2.27 µM

O=C(O)[C@@H](Cc1ccccc1)N1C(=O)/C(=C/c2cn(-c3ccccc3)nc2-c2ccc(Br)cc2)SC1=S
IC50 [6]: 4.42 µM

O=C(O)CN1C(=O)/C(=C/c2cn(-c3ccccc3)nc2-c2ccc([N+](=O)[O-])cc2)SC1=S
IC50 [6]: 9.24 µM

O=C(O)[C@@H](Cc1ccccc1)N1C(=O)/C(=C/c2cn(-c3ccccc3)nc2-c2cccc(Br)c2)SC1=S
IC50 [6]: 2.76 µM

O=C(O)[C@@H](Cc1ccccc1)N1C(=O)/C(=C/c2cn(-c3ccccc3)nc2-c2ccccc2Cl)SC1=S
IC50 [6]: 4.89 µM

Cc1ccc(-c2nn(-c3ccccc3)cc2/C=C2\SC(=S)N(CC(=O)O)C2=O)cc1
IC50 [6]: 14.7 µM

O=C(O)[C@@H](Cc1ccccc1)N1C(=O)/C(=C/c2cn(-c3ccccc3)nc2-c2ccc(Cl)cc2)SC1=S
IC50 [6]: 2.1 µM

O=C(O)[C@@H](Cc1ccccc1)N1C(=O)/C(=C/c2cn(-c3ccccc3)nc2-c2ccccc2)SC1=S
IC50 [6]: 6.37 µM

COc1cccc(-c2nn(-c3ccccc3)cc2/C=C2\SC(=S)N([C@H](Cc3ccccc3)C(=O)O)C2=O)c1
IC50 [6]: 4.95 µM

O=C(O)[C@@H](Cc1ccccc1)N1C(=O)/C(=C/c2cn(-c3ccccc3)nc2-c2ccc([N+](=O)[O-])cc2)SC1=S
IC50 [6]: 3.57 µM

O=C(O)CCN1C(=O)/C(=C/c2cn(-c3ccccc3)nc2-c2ccc(Cl)cc2)SC1=S
IC50 [6]: 6.58 µM

— ChEMBL document CHEMBL4316629, “Discovery of 1,3-diphenyl-1H-pyrazole derivatives containing rhodanine-3-alkanoic acid groups as potential PTP1B inhibitors” (Bioorg Med Chem Lett, 2019)
